# Measurements from ChEMBL document CHEMBL1157729, “Structure-activity relationship and mechanism of action studies of manzamine analogues for the control of neuroinflammation and cerebral infections” (J Med Chem, 2010).
# Experiments:
# [1] = tested on: Mus musculus; test: Toxicity in Plasmodium berghei NK65 infected Swiss Webster mice (Mus musculus) at 3 mg/kg, intraperitoneally administered as 10 doses measured after 3 days of inoculation; assay type: organism-based; design: dose 3 mg/kg, route intraperitoneal; details: in vivo, ip, 72 h
# Summary of the method: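 Male Swiss Webster mice (18-20 g), 5 per group, were inoculated i.p. with 2×10^7 P. berghei NK-65 parasitized red cells. Compound was given i.p. at 10×3 mg/kg, with a vehicle-control group. Day of death, mean survival time and cure were recorded. Parasitemia was read on Giemsa-stained tail-blood smears (days 5, 7), with suppression relative to the control mean. Cure meant no parasitemia through day 28.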
# [2] = tested on: Plasmodium berghei; test: Antiplasmodial activity against Plasmodium berghei NK65 infected in Swiss Webster mice (Mus musculus) assessed as parasitaemia cure at 100 mg/kg, perorally administered 1 day after infection measured after 28 days post infection; assay type: functional; details: route oral
# Summary of the method: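 P. berghei NK-65 infection in male Swiss Webster mice (18-20 g; 2×10^7 parasitized erythrocytes i.p.; ≥5 per group). A single oral dose of 100 μl, diluted in SSV or 0.01 M HCl, then observation for toxicity signs and body weight. Parasitemia read from Giemsa-stained tail smears from day 5 through day 28. Mice free of parasitemia through day 28 counted as cured.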
# [3] = tested on: Plasmodium berghei; test: Antiplasmodial activity against Plasmodium berghei NK65 infected in Swiss Webster mice (Mus musculus) assessed as inhibition of parasitaemia at 200 mg/kg, perorally administered 1 day after infection measured after 5 days post infection; assay type: functional; details: Plasmodium berghei, NK65, route oral
# Summary of the method: (§1)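 Male Swiss Webster mice (18-20 g, ≥5/group) inoculated i.p. with 2×10^7 P. berghei NK-65 parasitized RBC, given a single oral dose (100 μl, SSV or dilute HCl vehicle); parasitemia by Giemsa-stained tail blood smears days 5–28; activity as % decrease versus untreated controls on day 5.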
# [4] = tested on: Plasmodium berghei; test: Antiplasmodial activity against Plasmodium berghei NK65 infected in Swiss Webster mice (Mus musculus) assessed as average parasitaemia at 5 mg/kg, perorally administered 1 day after infection for 3 days measured after 14 days post infection; assay type: functional; details: route oral
# [5] = tested on: Plasmodium berghei; test: Antiplasmodial activity against Plasmodium berghei NK65 infected in Swiss Webster mice (Mus musculus) assessed as average parasitaemia at 200 mg/kg, perorally administered 1 day after infection measured after 21 days post infection; assay type: functional; details: Plasmodium berghei, NK65, route oral
# Summary of the method: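 Male Swiss Webster mice (18-20 g), at least 5 per group, were inoculated ip with 2×10^7 P. berghei NK-65-parasitized red cells from a donor mouse and given a single oral dose (100 μl). Stock was made in SSV or 0.1 M HCl and diluted in SSV or 0.01 M HCl. Parasitemia was read from Giemsa-stained tail blood smears from day 5 to day 28. Cure meant no parasitemia through day 28.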
# [6] = tested on: Mus musculus; test: Toxicity in Plasmodium berghei NK65 infected Swiss Webster mice (Mus musculus) assessed as weight loss at 10 mg/kg, intraperitoneally administered 1 day after infection measured after 3 days post infection; assay type: organism-based; design: dose 10 mg/kg, route intraperitoneal; details: in vivo, ip, 72 h
# [7] = tested on: Plasmodium berghei; test: Antiplasmodial activity against Plasmodium berghei NK65 infected in Swiss Webster mice (Mus musculus) assessed as parasitaemia cure at 3.3 mg/kg, perorally administered 1 day after infection for 3 days measured after 28 days post infection; assay type: functional; details: route oral
# Summary of the method: (§2)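 Male Swiss Webster mice (18-20 g), at least 5 per group, inoculated i.p. with 2×10^7 P. berghei NK-65 parasitized red cells from a donor mouse. Oral dosing (100 μl, in SSV or dilute HCl) from day one after infection, three-day modified Peters suppressive schedule. Giemsa-stained tail blood smears from day 5 through day 28. Inhibition is % parasitemia drop on day 5 versus untreated controls. Cure means no parasitemia through day 28.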
# [8] = Selectivity index, ratio of IC50 for african green monkey (Cercopithecus aethiops) Vero cells to IC50 for chloroquine-sensitive Plasmodium falciparum; assay type: toxicity, cell-based
# [9] = tested on: Plasmodium berghei; test: Antiplasmodial activity against Plasmodium berghei NK65 infected in Swiss Webster mice (Mus musculus) assessed as average parasitaemia at 10 mg/kg, perorally administered 1 day after infection for 3 days measured after 14 days post infection; assay type: functional; details: route oral
# [10] = tested on: Plasmodium berghei; test: Antiplasmodial activity against Plasmodium berghei NK65 infected in Swiss Webster mice (Mus musculus) assessed as parasitaemia cure at 1.1 mg/kg, perorally administered 1 day after infection for 3 days measured after 28 days post infection; assay type: functional; details: route oral
# Summary of the method: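 Male Swiss Webster mice (18-20 g), at least 5 per group, inoculated i.p. with 2×10^7 P. berghei NK-65-parasitized red cells from a donor mouse. Oral dosing (100 μl, in SSV or 0.01 M HCl dilutions) from day one post-infection on a 3-day schedule (modified Peters test). Giemsa-stained tail-blood smears read from day 5 to day 28. Cure means no parasitemia through day 28.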
# [11] = Antineuroinflammatory activity in LPS-stimulated rat neonatal microglia assessed as drug level causing 50% PMA-induced LDH release preincubated 15 mins prior to PMA challenge measured after 70 mins; assay type: functional
# Summary of the method: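 Neonatal rat microglia (2 × 10^5/well) primed with E. coli LPS 0.3 ng/mL for 17 h at 35.9 °C, washed with HBSS, given compound (0.01–10 μM) or DMSO 15 min, then PMA 1 μM; LDH read spectrophotometrically after 70 min; LDH50 relative to Triton X-100 (0.1%) release; duplicates.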
# [12] = tested on: Plasmodium berghei; test: Antiplasmodial activity against Plasmodium berghei NK65 infected in Swiss Webster mice (Mus musculus) assessed as inhibition of parasitaemia at 5 mg/kg, perorally administered 1 day after infection for 3 days measured after 5 days post infection; assay type: functional; details: route oral
# [13] = tested on: Plasmodium berghei; test: Antiplasmodial activity against Plasmodium berghei NK65 infected in Swiss Webster mice (Mus musculus) assessed as average parasitaemia at 5 mg/kg, perorally administered 1 day after infection for 3 days measured after 10 days post infection; assay type: functional; details: route oral
# [14] = tested on: Plasmodium berghei; test: Antiplasmodial activity against Plasmodium berghei NK65 infected in Swiss Webster mice (Mus musculus) assessed as suppression of parasitaemia at 10 mg/kg, intraperitoneally administered 1 day after infection for 3 days measured after 5 days post infection relative to control; assay type: functional; details: Plasmodium berghei, NK65, ip, route intraperitoneal
# [15] = tested on: HeLa; test: Cell cycle arrest in human HeLa cells assessed as increase in S phase accumulation at 10 uM after 24 hrs by FACS analysis; assay type: functional
# [16] = tested on: Plasmodium berghei; test: Antiplasmodial activity against Plasmodium berghei NK65 infected in Swiss Webster mice (Mus musculus) at 1.1 mg/kg, po; assay type: functional; summary of the method: as §2
# [17] = tested on: HeLa; test: Cell cycle arrest in human HeLa cells assessed as decrease in G2/M phase accumulation at 3 uM after 24 hrs by FACS analysis; assay type: functional; design: scale not given: the % may be the effect or the level left
# [18] = tested on: Plasmodium berghei; test: Antiplasmodial activity against Plasmodium berghei NK65 infected in Swiss Webster mice (Mus musculus) assessed as average parasitaemia at 50 mg/kg, perorally administered as single dose measured after 5 days of inoculation; assay type: functional; details: NK65, 120 h, route oral; summary of the method: as §1
# [19] = tested on: Plasmodium berghei; test: Antiplasmodial activity against Plasmodium berghei NK65 infected in Swiss Webster mice (Mus musculus) assessed as average parasitaemia at 100 mg/kg, perorally administered 1 day after infection measured after 7 days post infection; assay type: functional; details: route oral
# [20] = tested on: Plasmodium berghei; test: Antiplasmodial activity against Plasmodium berghei NK65 infected in Swiss Webster mice (Mus musculus) assessed as average parasitaemia at 50 mg/kg, perorally administered 1 day after infection measured after 28 days post infection; assay type: functional; details: route oral; summary of the method: as §1
# [21] = tested on: Plasmodium berghei; test: Antiplasmodial activity against Plasmodium berghei NK65 infected in Swiss Webster mice (Mus musculus) assessed as average parasitaemia at 1.1 mg/kg, perorally administered 1 day after infection for 3 days measured after 21 days post infection; assay type: functional; details: route oral
smiles,measurement,setting,value
O[C@]12C=C(c3nccc4c3[nH]c3ccccc34)[C@@H]3CCN(CCCC/C=C\CC1)C[C@@]31C[C@@H]3/C=C\CCCCN3[C@H]12 [MANZAMINE A],Activity,[1],Non-toxic
same,inhibition in vivo at 100 mg/kg,[2],100%
same,inhibition in vivo at 200 mg/kg,[3],100%
same,inhibition in vivo at 5 mg/kg,[4],13.5%
same,inhibition in vivo at 200 mg/kg,[5],0%
same,Activity,[6],Toxic
same,inhibition in vivo at 3.3 mg/kg,[7],25%
same,Ratio IC50,[8],44
same,inhibition in vivo at 10 mg/kg,[9],0.9%
same,inhibition in vivo at 1.1 mg/kg,[10],0%
same,Activity,[11],>10 µM
same,inhibition in vivo at 5 mg/kg,[12],88%
same,inhibition in vivo at 5 mg/kg,[13],7.8%
same,inhibition in vivo at 10 mg/kg,[14],100%
same,Activity,[15],59.1%
same,inhibition in vivo at 1.1 mg/kg,[16],26.5%
same,Activity,[17],13%
same,inhibition in vivo at 50 mg/kg,[18],0%
same,inhibition in vivo at 100 mg/kg,[19],0%
same,inhibition in vivo at 50 mg/kg,[20],6.25%
same,inhibition in vivo at 1.1 mg/kg,[21],39.6%
